The labels stand for the following.
B1: tRNA (parent)
chain: GUUCCGUUGGCGUAAUGGUAACGCGUCUCCCUCCUAAGGAGAAGACUGCGGGUUCGAGUCCCGUACGGAACG

Fewer inactive variants are shown than the library holds.

The variants in this data set derive from B1. The data set is described as follows: yeast fitness relative to wild type (ratio to wild type); higher = fitter; tRNA-Arg(CCU), competitive growth, 37 C, YPD. The essentials: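 Gene amplicons from the start population and from each of six end populations were read by 100-nucleotide paired-end sequencing. Those end populations came from pooled Saccharomyces cerevisiae strains carrying tRNA-Arg(CCU) gene variants at the native locus, competed in YPD at 37°C for 24 hours. Fitness relative to wild type was worked out from changes in genotype frequencies. Genotypes needed ≥ 100 starting reads, and estimates < 0.5 were set to 0.5.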
On to GUUCCGUUCGCGUGAUGGUAACGCGUCUCCCUCCUAAGGAGACGACUGCGGGUUCGAGUCCCGUACGGAACG [G9C A14G A43C], for which the yeast fitness was at most 0.5.

Regarding GUUCCGUUCGCGUAAUGGUAACGCGUCUCCCUCCUAAGGAGAAGACUGCGGGUUCGAGUCCCGUACGGAACG [G9C], the yeast fitness amounted to 0.853. Then GUUCCGUUAGCGUAACGGUAACGCGUCUCGCUCGUAAGGGGAAGACUGCGGGUUCGAGUCAUCUACGGAACG [G9A U16C C30G C34G A40G C61A C62U G63C], with 0.666.

In the case of GUUCCGUUAGCGUAAUGGGAACGCGUCUCCCUCCUACGGAGAUGAGUGCGGGUUCGAGUCCCGUACGAAACG [G9A U19G A37C A43U C46G G68A], the yeast fitness is at most 0.5. Then GUUCCGUUCGCGUCAUGGUAACGCGUCUCCCUCCUAAGGAGAACACUGCGGGUUCGAGUCCCGGACGGACCG [G9C A14C G44C U64G A70C], with at most 0.5. Take GUUCCGUUAGCGUAAUGGUAACGCGACUCCCUCCUUAGGCGAAGACUGCGGGUUCGAGUCCCGUUCGGAACG [G9A U26A A36U A40C A65U]: the yeast fitness was at most 0.5. On to GUUCCGUUAGCGUAAUGGUAACGCGUCCCCCUCCUAAGGCGAAGACUACGGGUUCGAGUCCCGUACGGAACG [G9A U28C A40C G48A], for which the yeast fitness was at most 0.5. As for GUUCCGUUAGCGUAACGGGAACGCGUAUCCCUUCUAAGGAGAAGACUGCGGGCUCGAGUCCCGUUUGGAACG [G9A U16C U19G C27A C33U U53C A65U C66U], the yeast fitness is at most 0.5.

On to GUUCCGUUCGCGUGAUGGUAACGCGACUCCCGCCUAAGGAGAAGACUGCGGGUUCGAGUCCCGUACGGAACG [G9C A14G U26A U32G], for which the yeast fitness was at most 0.5. Regarding GUUCCGUUAGCGUAAUGGUAACGCGUCGCCCUCCUAAGGAGAAGCCUGCGGGUUCGAGUCCCGUACGGAACG [G9A U28G A45C], the yeast fitness was at most 0.5. GUUCCGUUAGCGUAAUGGCAACCCGUCUCCCUCCUAAGGAGAAGACUGCGGGUUCGAGACCCGUACGCAACG [G9A U19C G23C U59A G68C]: the yeast fitness is at most 0.5. The figure for GUUCCGUUAGCGUAAUGGUAACGCGUCUCCCUCCUAAGGAGAAGACUGCGGGUUCGAGACCCGUACGGGACG [G9A U59A A69G] is 0.697; for GUUCCGUUAGCGUAAUGGUAACGCGUCUCCCCGCUAGGGAGAAGACUGCGGAUUUGAGUCCCAUUCGGAACG [G9A U32C C33G A37G G52A C55U G63A A65U] it is at most 0.5. The figure for GUUCCGUUAGCGUAAUGGUAACGCGUCUCCCUCCUAAGGAGAAGACAGCGGGUUCGAGUCCCGUACGGAACG [G9A U47A] is 0.796; for GUUCCGUUAGCGUAACGGUAACGCGUCUCCCGCCUAAGGAGAAGACUCCGGGUUCGACUCCCGUACGGAACG [G9A U16C U32G G48C G58C] it is at most 0.5. Then GUUCCGUUAGCGUAACGGUAACGCGUCUCCCGCCUAAGGAGAAGACUCCGGGUUCGAGUCCCGUACGGAACG [G9A U16C U32G G48C], with at most 0.5; and GUUCCGUUAGCGUAAUGGCAACGCGUCUCCCUCCUAAGGAGAAGACUGCGGGUUCGAGUCCCGUACGGCACG [G9A U19C A69C], with 0.834; and GUUCCGUUAGCGUAAUGGUAACGCGUCUCCCUCCUAAGGAGAAGACUGCGGGUGCGAGUCCCGUACGGAACG [G9A U54G], with 0.552. As for GUUCCGUUCGCGUCAUGGUAACGCGUCUCCCUCCUAAGGAGAACACUGCGGGUUCGUGUCCCGUACGGAACG [G9C A14C G44C A57U], the yeast fitness was at most 0.5. As to GUUCCGUUCGCGUCAUGGUAACGCGUCUCCCUCCUAAGGAGAACACUGCGGGUUCGCGUCCCGUACGGAACG [G9C A14C G44C A57C], the yeast fitness was 0.573. For GUUCCGUUAGCGUAAUGGUAACGCGUCUCCCUCCCAAGGAGUAGACUGCGGGUUCGAGUCCCAUACGGAACG [G9A U35C A42U G63A], the yeast fitness is at most 0.5.

As for GUUCCGUUAGCGUAAUGGCAACGCGUCUCCCUCCUAAGGAGAAGACUGGGGGUUCGAGUCCCGUACGGAACG [G9A U19C C49G], the yeast fitness was 0.634. On to GUUCCGUUAGCGUAAGGGUAACGCGUCUCCCUCCUAAGGAGAAGACUGCGGGUUCGAGUCCCGUACGGAACG [G9A U16G], for which the yeast fitness turned out to be 0.799.

In the case of GUUCCGUUAGCGUAAUGGUAACGCGUCACCCUCCUAAGGAGAAGACUGCGGGUUUGAGUCCCGUACGAAACG [G9A U28A C55U G68A], the yeast fitness is at most 0.5. With GUUCCGUUAGCGUAAUGGGAACGCGUCUCCCUCCUAAGGAGAAGACUGCGGGUUCGGGUCCCGUACGGAACG [G9A U19G A57G], the yeast fitness turned out to be 0.503. For GUUCCGUUAGCGUAAUGGUAACGCGUCCCCCUCCUAAGGAGAAAACUGCGCGUUCGACUCCCGUACGCAACG [G9A U28C G44A G51C G58C G68C], the yeast fitness is at most 0.5.

Consider GUUCCGUUCGCGUCAUGGUAACGCGUCUCCCUCCUAAGGAGAAGACUGCGGGUUCGGGUCCCGUACGGAACG [G9C A14C A57G], for which the yeast fitness is at most 0.5.

For the variant GUUCCGUUAGCGUAAUGGGAACGCGUCUCCCUCCUAAGGAGAAGGCUGCGGGUUCGAGUCCCGUACGGAACG [G9A U19G A45G], the yeast fitness came out at 0.528.

With GUUCCGUUAGCGUAAUGGUAACGCGUCUCCCGCCUAAGGCGAAGAGUGCGGGUUCGAGUCCCGUACGGAACG [G9A U32G A40C C46G], the yeast fitness was at most 0.5. Consider GUUCCGUUAGCGUAAUGGGAACGCGUCUCCCUCCUAAGGAGAAGACUGCGGGUUCGAGUCCCGUAUGGAACG [G9A U19G C66U], for which the yeast fitness worked out at 0.64.

As for GUUCCGUUAGCGUAAUGGUAACGCGACUCCCUCCUAAGGAGAUGACUGCGGGUUUGAGUCCCGUACGGAACG [G9A U26A A43U C55U], the yeast fitness is at most 0.5. Regarding GUUCCGUUAGCGUAAUGGUAACGCGGCUCCCUCCUAAGGAGAAGACUGCGGGUUGGAGUCCCGUACGGAACG [G9A U26G C55G], the yeast fitness amounted to 0.57.

Consider GUUCCGUUAGCGUAAUGGCAACCCGUCUCCCUCCUAAGGAGAAGACUGCGGGUUCGAGUCCCGUACGGAACG [G9A U19C G23C], for which the yeast fitness is at most 0.5.

For GUUCCGUUAGCGUAAUGGUAACGCGUCGCCCUCCUAAGGCGGAGACUGCGGGUUCGAGUCCCGUACGGCACG [G9A U28G A40C A42G A69C], the yeast fitness stood at 0.963.

As for GUUCCGUUAGCGUAAUGGUAACGCGUCACCCUCCUAAGGACAAGACUGCGGGUUCGAGUCCCGUCCCGAACG [G9A U28A G41C A65C G67C], the yeast fitness is 0.579. For the variant GUUCCGUUCGCGUGAUGGUAACGCGUCUCCCUCCUAAGGAGAAGACUGCGGGUUCGAGUCCUCUACGGACCG [G9C A14G C62U G63C A70C], the yeast fitness was at most 0.5.

With GUUCCGUUAGCGUAAUGGUAACGCGUCACCCUCCUAAGGAGAAGACUGCGGGUUCGAGUCCUGUACGAAACG [G9A U28A C62U G68A], the yeast fitness was at most 0.5.

The record behind these values is the RNAGym collection of RNA variant scans (doi:10.1126/science.aae0568).
